Experimental data: ChEMBL document CHEMBL1129793, “Quantitative structure-activity relationships for the in vitro antimycobacterial activity of pyrazinoic acid esters” (J Med Chem, 1996)

Tests used:
[1] = T1/2 in equine serum; assay type: ADME, organism-based, Equus caballus; details: horse
Summary of the method: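 Ester from a 1 mg/mL stock was mixed with 5% aqueous equine serum in 0.01 M KH2PO4, pH 7.2. Remaining ester was measured by isocratic reverse-phase HPLC (80% acetonitrile/20% 0.1 M sodium acetate, pH 5.0), with UV detection at 265 nm against a standard curve. Half-life is the time to 50% conversion to the acid.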

[2] = Partition coefficient (logP); assay type: physicochemical; details: octanol/water
Mycobacterium avium [3] = assay: In vitro activity against Mycobacterium avium (MAC-101).; assay type: functional
Summary of the method: (§1)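 Broth macrodilution MIC. Cultures were grown in modified Middlebrook 7H10 broth (agar and malachite green omitted) with 10% OADC and 0.05% Tween 80, shaken at 37 °C for 3 days, then diluted in 7H10 broth to 1 Klett unit/mL. Test agents were dissolved in water or DMSO and filter-sterilised, then serially diluted 2-fold in 7H10 broth at pH 5.8. Tubes were shaken at 37 °C for 7–10 days, with a drug-free control. MIC was the lowest concentration with no visible turbidity, expressed in mmol/L.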

[4] = test system: Mycobacterium tuberculosis; assay: In vitro activity against Mycobacterium tuberculosis (ATCC 27294); assay type: functional; summary of the method: as §1
[5] = test system: Mycobacterium tuberculosis; assay: In vitro activity against Mycobacterium tuberculosis (ATCC 35801); assay type: functional; summary of the method: as §1
[6] = test system: Mycobacterium tuberculosis; assay: In vitro activity against Mycobacterium tuberculosis (ATCC 35828); assay type: functional; summary of the method: as §1
Mycobacterium avium [7] = assay: In vitro activity against Mycobacterium avium (ATCC 49601).; assay type: functional; summary of the method: as §1
Mycobacterium kansasii = assay: in vitro activity against Mycobacterium kansasii (SWK).; assay type: functional
Summary of the method: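 M. kansasii clinical isolate SWK was grown 3 days at 37 °C with shaking in modified Middlebrook 7H10 broth with 10% OADC and 0.05% Tween 80, then diluted. It was tested in serial 2-fold dilutions in 7H10 broth at pH 5.8, shaken at 37 °C for 7–10 days, with a drug-free control. MIC was the lowest concentration giving no visible turbidity, expressed in mmol/L.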

Structure (SMILES)	half-life [1]	logP [2]	Log 1/MMIC (Mycobacterium avium [3])	Log 1/MMIC [4]	Log 1/MMIC [5]	Log 1/MMIC [6]	Log 1/MMIC (Mycobacterium avium [7])	Log 1/MMIC (Mycobacterium kansasii)
CCCCCCCC(C)(CCCCC)OC(=O)c1cnc(Cl)cn1 (stereo not given)	3170 min	6.96	0.744	2.249	1.948	1.647	0.744	–
CCCCCCCC(C)OC(=O)c1cnc(Cl)cn1 (stereo not given)	30 min	4.14	0.949	2.455	2.756	2.153	0.949	3.977
CCCCOC(=O)c1cnc(Cl)cn1	5.5 min	2.21	0.526	2.934	3.633	2.633	0.225	2.33
CCCCCCCCC(C)(CCCC)OC(=O)c1cnc(Cl)cn1 (stereo not given)	1140 min	7.05	0.744	–	–	1.647	0.744	1.346
CCCCCCCCCCOC(=O)c1cnccn1	0.8 min	4.58	0.917	2.723	3.024	3.024	1.519	3.723
CCCCCCCCCCOC(=O)c1cnc(F)cn1	4 min	5.08	0.946	2.15	1.849	1.849	0.946	2.451
CCCCCCCCCOC(=O)c1cnc(C)cn1	1 min	4.46	0.616	2.422	2.422	–	0.917	2.121
CC(C)COC(=O)c1cnc(Cl)cn1	11.8 min	1.97	0.526	2.031	2.934	2.031	0.526	2.33
CCCCCCCCC(C)(C)OC(=O)c1cnc(Cl)cn1	957 min	5.51	0.388	1.592	2.796	1.592	0.388	2.194
CCCCCCC(C)(C)OC(=O)c1cnc(Cl)cn1	510 min	4.39	0.648	3.057	1.852	3.057	0.648	2.455
CCCCCCC(C)(CCCCCC)OC(=O)c1cnc(Cl)cn1	1080 min	7.08	0.744	3.152	2.851	2.851	1.346	2.249
CCCCCC(C)OC(=O)c1cnc(Cl)cn1 (stereo not given)	16.2 min	3	0.904	3.631	2.711	3.631	0.904	3.313
CCCCCCCCCC(C)(C)OC(=O)c1cnc(Cl)cn1	902 min	6.01	0.106	1.611	2.514	1.31	0.106	2.815
CCCCCC(C)(CCCCC)OC(=O)c1cnc(Cl)cn1	360 min	5.82	0.708	–	–	1.31	0.708	1.611
CCCCCCC(C)(CCCC)OC(=O)c1cnc(Cl)cn1 (stereo not given)	648 min	5.93	0.106	–	1.611	1.31	0.106	1.912
CCCCCCCCC(CC)OC(=O)c1cnc(Cl)cn1 (stereo not given)	9 min	5.99	0.087	3.097	2.495	2.495	0.087	3.398
CCCCCC(C)(CCCC)OC(=O)c1cnc(Cl)cn1 (stereo not given)	390 min	5.3	0.087	1.893	1.592	–	0.087	1.291
CCCCCCCCCCCOC(=O)c1cnc(Cl)cn1	6 min	5.98	1.291	3.097	2.796	2.796	1.592	3.717

Structure (SMILES)	half-life [1]	logP [2]	Log 1/MMIC (Mycobacterium avium [3])	Log 1/MMIC [4]	Log 1/MMIC [5]	Log 1/MMIC [6]	Log 1/MMIC (Mycobacterium avium [7])	Log 1/MMIC (Mycobacterium kansasii)
CCCCCCCCCCOC(=O)c1cnc(Cl)cn1	1.9 min	5.48	0.97	–	3.077	–	1.271	2.776
CCCCCCC(C)(CCCCC)OC(=O)c1cnc(Cl)cn1 (stereo not given)	1410 min	6.45	0.726	2.232	–	1.329	0.726	1.63
CCCCCC(CC)OC(=O)c1cnc(Cl)cn1 (stereo not given)	7 min	4.24	0.626	2.734	3.035	3.035	0.927	3.955
CCCCCCC(CCCCCC)OC(=O)c1cnc(Cl)cn1	60 min	7.04	1.329	3.135	–	–	0.726	2.834
CCCCCCCC(C)(CCCC)OC(=O)c1cnc(Cl)cn1 (stereo not given)	600 min	6.44	0.124	1.63	1.931	–	0.124	1.329
CCCCCCCCOC(=O)c1cnc(Cl)cn1	1.3 min	4.48	1.228	3.654	–	–	1.228	3.955
CCCCCOC(=O)c1cnc(Cl)cn1	3.2 min	2.73	0.854	3.581	2.961	3.262	0.854	3.882
CCOC(=O)c1cnc(Cl)cn1	110 min	1.19	0.164	2.271	–	1.067	0.164	1.97
CCCCCCC(C)OC(=O)c1cnc(Cl)cn1 (stereo not given)	28.2 min	3.63	0.927	–	–	–	0.927	3.035
CCCCCCCCCCCC(C)OC(=O)c1cnc(Cl)cn1 (stereo not given)	50 min	6.25	0.124	2.232	2.834	2.834	1.027	3.754
CCCCCCCCCC(C)OC(=O)c1cnc(Cl)cn1 (stereo not given)	29.6 min	5.25	1.291	3.087	3.398	2.495	1.291	3.097
O=C(OCc1ccccc1)c1cnc(Cl)cn1	5 min	2.39	1.493	–	2.697	–	1.794	2.396
CC(C)(C)OC(=O)c1cnc(Cl)cn1	1200 min	1.7	0.225	1.73	2.031	1.73	2.33	2.633
CCCOC(=O)c1cnc(Cl)cn1	18.7 min	1.67	1.098	3.524	3.825	–	1.098	2.904
CCCCCCCOC(=O)c1cnc(Cl)cn1	3.2 min	3.87	1.506	3.631	–	–	1.205	3.932
CCC(C)(CC)OC(=O)c1cnc(Cl)cn1	1020 min	2.74	-0.023	1.482	1.482	1.783	-0.023	2.084
CCCCCCOC(=O)c1cnc(Cl)cn1	2.2 min	3.36	0.88	3.288	3.288	2.686	1.181	4.21
